Reference: ChEMBL document CHEMBL1123507, “Antipicornavirus activity of substituted phenoxybenzenes and phenoxypyridines” (J Med Chem, 1986)
In brackets after ≈: the same amount, converted by molar mass.

Columns and labels:
Enterovirus [1] = test: Lowest concentration to reduce viral effect by 50% or more against Rhinovirus (RV)-1A; type: functional
Procedure, shortened: (§1)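 HeLa monolayers were seeded at (1.0-1.3) × 10^5 cells/well, grown 24 h at 36 °C in 5% CO2 to 60–75% cover, then refed with maintenance medium (1-2% heat-inactivated FCS) containing two-fold serial compound dilutions made from a 200 μg/mL stock in Me2SO/medium, with final Me2SO ≤0.1%. Cells were challenged with 10-100 TCID50 virus, and CPE was read microscopically at 48 and 72 h. MIC50 was the lowest concentration giving ≥50% CPE reduction versus virus control. Cytotoxicity was the lowest concentration causing cell death, a growth change or a morphology change in uninfected cultures.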

HeLa = test: Cytotoxicity concentration in HeLa cells; type: cell-based; details: human; procedure, shortened: as §1
Enterovirus [2] = test: Lowest concentration to reduce viral effect by 50% or more against Rhinovirus (RV)-2; type: functional; procedure, shortened: as §1
Coxsackievirus [3] = test: Lowest concentration to reduce viral effect by 50% or more against coxsackie virus A21; type: functional; procedure, shortened: as §1
Coxsackievirus [4] = test: Ratio of the MIC50 of 6-(4-Nitro-phenoxy)-nicotinonitrile compared to compound obtained in the same test for coxsackie A21; type: functional
Procedure, shortened: (§2)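 Relative activity was calculated as the MIC50 of the positive control 5-cyano-2-(4-nitrophenoxy)pyridine divided by the MIC50 of the test compound. Both were measured in parallel in the same HeLa CPE test (48/72 h microscopic reading) against RV-1A, RV-2 or coxsackievirus A21.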

Enterovirus [5] = test: Ratio of the MIC50 of 6-(4-Nitro-phenoxy)-nicotinonitrile compared to compound obtained in the same test for Rhinovirus (RV)-2; type: functional; procedure, shortened: as §2
Enterovirus [6] = test: Ratio of the MIC50 of 6-(4-Nitro-phenoxy)-nicotinonitrile compared to compound obtained in the same test for Rhinovirus (RV)-1A; type: functional; procedure, shortened: as §2

| Structure (SMILES) | MIC50 (Enterovirus [1]) | MIC50 (Enterovirus [2]) | MIC50 (Coxsackievirus [3]) | Toxicity (HeLa) | Relative activity (Coxsackievirus [4]) | Relative activity (Enterovirus [5]) | Relative activity (Enterovirus [6]) |
| --- | --- | --- | --- | --- | --- | --- | --- |
| O=C(O)c1cc([N+](=O)[O-])ccc1Oc1ccc(Cl)c(Cl)c1 | 19 µM (≈ 6.23 µg/mL) | 38.1 µM (≈ 12.5 µg/mL) | 76.2 µM (≈ 25 µg/mL) | 305 µM | 0.34 | 1.4 | 2.7 |
| CC(=O)c1ccc(Oc2ccc(C#N)cn2)cc1 | 210 µM (≈ 50 µg/mL) |  | 53 µM (≈ 12.6 µg/mL) | 420 µM | 0.02 |  |  |
| N#Cc1ccc(Oc2ccccc2)nc1 | 64 µM (≈ 12.6 µg/mL) |  | 64 µM (≈ 12.6 µg/mL) | 676 µM | 0.81 |  | 0.4 |
| O=S(=O)(c1ccc(Oc2ccc(Cl)c(Cl)c2)cc1)C(F)(F)F | 33.7 µM (≈ 12.5 µg/mL) | 16.8 µM (≈ 6.24 µg/mL) |  | > 135 µM |  | 1.5 | 0.39 |
| CS(=O)(=O)c1ccc(Oc2cccc(Cl)c2)cc1 |  | 22.1 µM (≈ 6.25 µg/mL) | 22.1 µM (≈ 6.25 µg/mL) | 88 µM | 0.59 | 1.2 |  |
| O=S(=O)(O)c1ccc(Oc2ccc(Cl)c(Cl)c2)nc1 | 20 µM (≈ 6.4 µg/mL) | > 312 µM | 312 µM (≈ 99.9 µg/mL) | 312 µM |  |  | 1.3 |
| CS(=O)(=O)c1ccc(Oc2ccc(Cl)c(Cl)c2)c([N+](=O)[O-])c1 | > 267 µM | 16.7 µM (≈ 6.05 µg/mL) | > 267 µM | > 267 µM |  | 3.1 |  |
| C[S+]([O-])c1ccc(Oc2ccc(Cl)c(Cl)c2)nc1 (configuration not stated) | 2 µM (≈ 0.604 µg/mL) | 4 µM (≈ 1.21 µg/mL) | 83 µM (≈ 25.1 µg/mL) | 83 µM |  | 3.3 | 6.5 |
| O=[N+]([O-])c1ccc(Oc2ccc(Cl)c(Cl)c2)c([N+](=O)[O-])c1 | > 304 µM | > 304 µM | 19 µM (≈ 6.25 µg/mL) | 19 µM |  |  |  |
| N#Cc1cc([N+](=O)[O-])ccc1Oc1ccccc1C(F)(F)F | > 324 µM | 3.9 µM (≈ 1.2 µg/mL) | 32 µM (≈ 9.86 µg/mL) | 32 µM |  | 3.3 |  |
| N#Cc1ccccc1Oc1ccc(Cl)c(Cl)c1 | > 379 µM | > 379 µM | 23.7 µM (≈ 6.26 µg/mL) | 379 µM | 1.1 |  |  |
| N#Cc1cc([N+](=O)[O-])ccc1Oc1ccc(C(=O)c2ccccc2)cc1 | > 291 µM | > 291 µM | 36.3 µM (≈ 12.5 µg/mL) | > 291 µM | 1.4 |  |  |
| CS(=O)(=O)c1cccnc1Oc1ccc(Cl)c(Cl)c1 | 79 µM (≈ 25.1 µg/mL) | 157 µM (≈ 50 µg/mL) | 157 µM (≈ 50 µg/mL) | 157 µM |  |  |  |
| CS(=O)(=O)c1ccc(Oc2ccc(O)cc2)cc1 | 94.7 µM (≈ 25 µg/mL) | 94.7 µM (≈ 25 µg/mL) | > 189 µM | 95 µM |  |  |  |
| COc1ccc(Oc2ccc(S(C)(=O)=O)cc2)cc1 | 22.5 µM (≈ 6.26 µg/mL) | 45 µM (≈ 12.5 µg/mL) | 90 µM (≈ 25 µg/mL) | > 180 µM | 0.29 | 0.58 | 0.58 |
| N#Cc1ccc(Oc2ccc(F)cc2)nc1 | 34 µM (≈ 7.28 µg/mL) |  | 69 µM (≈ 14.8 µg/mL) | 250 µM | 1.7 |  | 3.3 |
| CS(=O)(=O)c1ccc(Oc2ccc(Cl)c(Cl)c2)c(C#N)c1 | > 292 µM | 18.3 µM (≈ 6.26 µg/mL) | > 292 µM | 292 µM |  | 2.8 |  |
| Nc1ccc(Oc2ccc(Cl)c(Cl)c2)nc1 | 5 µM (≈ 1.28 µg/mL) |  | 98 µM (≈ 25 µg/mL) | 88 µM |  |  | 4.1 |
| CS(=O)(=O)c1cccc(Oc2ccc(Cl)c(Cl)c2)n1 | 10 µM (≈ 3.18 µg/mL) | 39 µM (≈ 12.4 µg/mL) | 157 µM (≈ 50 µg/mL) | 157 µM |  | 0.66 | 2.6 |
| Cc1cc(Oc2ccc(Cl)c(Cl)c2)ccc1S(C)(=O)=O | 15.7 µM (≈ 5.2 µg/mL) |  | > 151 µM | > 151 µM |  | 1.4 | 1.7 |
| N#Cc1cccc(Oc2ccc(Cl)c(Cl)c2)n1 | 94 µM (≈ 24.9 µg/mL) | > 378 µM | 23.5 µM (≈ 6.23 µg/mL) | 378 µM | 0.91 |  | 0.28 |
| CC(=O)c1ccc(Oc2ccc(Cl)c(Cl)c2)cc1 | 2.2 µM (≈ 0.619 µg/mL) | 2.2 µM (≈ 0.619 µg/mL) |  | 49 µM |  | 11.8 | 11.8 |

Continued by falling MIC50 (Coxsackievirus [3]), values first:

| MIC50 (Enterovirus [1]) | MIC50 (Enterovirus [2]) | MIC50 (Coxsackievirus [3]) | Structure (SMILES) | Toxicity (HeLa) | Relative activity (Coxsackievirus [4]) | Relative activity (Enterovirus [5]) | Relative activity (Enterovirus [6]) |
| --- | --- | --- | --- | --- | --- | --- | --- |
| 15 µM (≈ 4.98 µg/mL) | 18.7 µM (≈ 6.21 µg/mL) | 18.7 µM (≈ 6.21 µg/mL) | CS(=O)(=O)c1ccc(Oc2ccc(Cl)c(Cl)c2)c(N)c1 | 19 µM |  |  |  |
| 9.2 µM (≈ 2.49 µg/mL) | 9.2 µM (≈ 2.49 µg/mL) | 18.5 µM (≈ 5 µg/mL) | COc1ccccc1Oc1ccc([N+](=O)[O-])cc1C#N | 18.5 µM |  |  |  |
| 86.2 µM (≈ 25 µg/mL) | 8.6 µM (≈ 2.5 µg/mL) | 17.2 µM (≈ 4.99 µg/mL) | CC(=O)c1ccc(Oc2ccc(S(C)(=O)=O)cc2)cc1 | 172 µM | 0.769 | 3 |  |
|  | 16.2 µM (≈ 5.01 µg/mL) | 16.2 µM (≈ 5.01 µg/mL) | N#Cc1cc(Oc2ccc(Cl)c(Cl)c2)ccc1[N+](=O)[O-] | 162 µM | 1.2 | 1.2 |  |
| 16.2 µM (≈ 5.01 µg/mL) | 8.1 µM (≈ 2.5 µg/mL) | 16.2 µM (≈ 5.01 µg/mL) | N#Cc1cc([N+](=O)[O-])ccc1Oc1cc(Cl)cc(Cl)c1 | > 65 µM | 0.8 | 1.6 | 1.6 |
| 3.7 µM (≈ 1.19 µg/mL) | 3.7 µM (≈ 1.19 µg/mL) | 15.6 µM (≈ 5.01 µg/mL) | CC(=O)Nc1ccc(Oc2ccc(Cl)c(Cl)c2)c(C#N)c1 | 62 µM | 1.7 | 3.5 | 3.5 |
|  | 45.8 µM (≈ 12.5 µg/mL) | 11.4 µM (≈ 3.12 µg/mL) | CS(=O)(=O)c1ccc(Oc2ccc(C#N)cc2)cc1 | 183 µM | 2.3 | 0.56 |  |
| 88 µM (≈ 24.9 µg/mL) | 44.2 µM (≈ 12.5 µg/mL) | 11 µM (≈ 3.11 µg/mL) | CS(=O)(=O)c1ccc(Oc2ccccc2Cl)cc1 | 88 µM | 1.2 |  |  |
| > 173 µM | 10.7 µM (≈ 3.09 µg/mL) | 10.7 µM (≈ 3.09 µg/mL) | N#Cc1ccc(Oc2ccc(Cl)c(Cl)c2)c(C#N)c1 | > 173 µM | 3.1 | 2.4 |  |
| > 167 µM | 20.7 µM (≈ 6.22 µg/mL) | 10.3 µM (≈ 3.09 µg/mL) | COc1ccc(Oc2ccc([N+](=O)[O-])cc2C#N)cc1OC | > 167 µM | 1.3 | 0.63 |  |
| 22.8 µM (≈ 6.24 µg/mL) | 45.6 µM (≈ 12.5 µg/mL) | 9.1 µM (≈ 2.49 µg/mL) | Clc1ccc(Oc2ccc(Cl)c(Cl)c2)cc1 | 91 µM | 1.4 |  | 2.3 |
| 79 µM (≈ 25.1 µg/mL) | 79 µM (≈ 25.1 µg/mL) | 5 µM (≈ 1.59 µg/mL) | CS(=O)(=O)c1ccnc(Oc2ccc(Cl)c(Cl)c2)c1 | 157 µM | 10.4 |  |  |
| 4 µM (≈ 1.28 µg/mL) | 16 µM (≈ 5.1 µg/mL) | 4 µM (≈ 1.28 µg/mL) | Clc1ccc(Oc2ccc(Br)cn2)cc1Cl | 78 µM | 6.5 | 1.6 | 6.5 |
| 1.4 µM (≈ 0.385 µg/mL) | 2.8 µM (≈ 0.769 µg/mL) | 3.6 µM (≈ 0.989 µg/mL) | N#Cc1cc([N+](=O)[O-])ccc1Oc1ccc(Cl)cc1 | > 364 µM | 7.2 | 9.3 | 18.5 |
| 5.1 µM (≈ 1.3 µg/mL) | 5.1 µM (≈ 1.3 µg/mL) | 2.4 µM (≈ 0.61 µg/mL) | Cc1ccc(Oc2ccc([N+](=O)[O-])cc2C#N)cc1 | 39 µM | 2.2 | 2 | 4.1 |
| 4.5 µM (≈ 1.26 µg/mL) | 9 µM (≈ 2.51 µg/mL) | 2.2 µM (≈ 0.614 µg/mL) | N#Cc1cc(N)ccc1Oc1ccc(Cl)c(Cl)c1 | 9 µM | 11.8 |  |  |
| > 314 µM | 39.3 µM (≈ 12.5 µg/mL) | 2 µM (≈ 0.637 µg/mL) | CS(=O)(=O)c1ccc(Oc2ccc([N+](=O)[O-])cc2C#N)cc1 | > 314 µM | 2.6 | 1.3 |  |
| 1.6 µM (≈ 0.607 µg/mL) | 1.6 µM (≈ 0.607 µg/mL) | 1.6 µM (≈ 0.607 µg/mL) | O=S(=O)(c1ccccc1)c1ccc(Oc2ccc(Cl)c(Cl)c2)cc1 | 3.3 µM |  |  |  |
| > 334 µM | > 334 µM | 1 µM (≈ 0.299 µg/mL) | N#Cc1cc(Cl)ccc1Oc1ccc(Cl)c(Cl)c1 | > 334 µM | 5.2 |  |  |
| > 284 µM | 142 µM (≈ 50 µg/mL) | 0.88 µM (≈ 0.31 µg/mL) | CS(=O)(=O)c1ccc(Oc2ccc(C(=O)c3ccccc3)cc2)cc1 | > 284 µM | 5.9 |  |  |
| > 350 µM | 21.8 µM (≈ 6.24 µg/mL) | 0.87 µM (≈ 0.249 µg/mL) | CSc1ccc(Oc2ccc([N+](=O)[O-])cc2C#N)cc1 | 350 µM | 6 | 2.4 |  |
| 42.7 µM (≈ 12.5 µg/mL) | 21.3 µM (≈ 6.25 µg/mL) | 0.85 µM (≈ 0.249 µg/mL) | CS(=O)(=O)c1ccc(Oc2ccc([N+](=O)[O-])cc2)cc1 | 171 µM | 6.1 | 2.4 | 1.2 |
